Assay results from ChEMBL document CHEMBL1131460, “2-substituted (2SR)-2-amino-2-((1SR,2SR)-2-carboxycycloprop-1-yl)glycines as potent and selective antagonists of group II metabotropic glutamate receptors. 2. Effects of aromatic substitution, pharmacological characterization, and bioavailability” (J Med Chem, 1998).

Columns and labels:
[1] = tested on: Rattus norvegicus; assay: Area under curve was evaluated in rat brain when administered intraperitoneally at a dose of 10 mg/kg for infinite hours; format: ADME, organism-based; design: time infinity, dose 10 mg/kg, route intraperitoneal; conditions: in vivo, ip
[2] = tested on: Rattus norvegicus; assay: Area under curve was evaluated in rat brain when administered intravenously at a dose of 10 mg/kg for 4 or 6 hours; format: ADME, organism-based; design: dose 10 mg/kg, route intravenous; conditions: in vivo, iv
[3] = tested on: Rattus norvegicus; assay: Area under curve was evaluated in rat brain when administered intravenously at a dose of 10 mg/kg for infinite hours; format: ADME, organism-based; design: time infinity, dose 10 mg/kg, route intravenous; conditions: in vivo, iv
[4] = tested on: Rattus norvegicus; assay: Area under curve was evaluated in rat brain when administered perorally at a dose of 100 mg/kg for 4 or 6 hours; format: ADME, organism-based; design: dose 100 mg/kg, route oral; conditions: in vivo, po
[5] = tested on: Rattus norvegicus; assay: Area under curve was evaluated in rat plasma when administered intraperitoneally at a dose of 10 mg/kg for 4 or 6 hours; format: ADME, organism-based; design: dose 10 mg/kg, route intraperitoneal; conditions: in vivo, ip
Summary of the method: (§1)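 Male Fischer 344 rats were dosed at 10 mg/kg iv, 10 mg/kg ip, or 10 or 100 mg/kg po, with five rats per route and dose. One rat was sampled for blood and brain at each time: 0.25, 0.5, 1, 2 and 4 h after iv/ip, and 0.5, 1, 2, 4 and 6 h after po. Plasma and brain homogenates were derivatized, extracted and quantified by negative-ion chemical ionization GCMS (LOQ 100 pg/mL plasma, 1 ng/g brain).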

[6] = tested on: Rattus norvegicus; assay: Area under curve was evaluated in rat plasma when administered intravenously at a dose of 10 mg/kg for 4 or 6 hours; format: ADME, organism-based; design: dose 10 mg/kg, route intravenous; conditions: in vivo, iv; summary of the method: as §1
[7] = tested on: Rattus norvegicus; assay: Area under curve was evaluated in rat plasma when administered perorally at a dose of 100 mg/kg for 4 or 6 hours; format: ADME, organism-based; design: dose 100 mg/kg, route oral; conditions: in vivo, po; summary of the method: as §1
[8] = tested on: Rattus norvegicus; assay: Area under curve was evaluated in rat plasma when administered perorally at a dose of 10 mg/kg for infinite hours; format: ADME, organism-based; design: time infinity, dose 10 mg/kg, route oral; conditions: in vivo, po; summary of the method: as §1
[9] = tested on: Rattus norvegicus; assay: Area under curve was evaluated in rat brain when administered perorally at a dose of 10 mg/kg for 4 or 6 hours; format: ADME, organism-based; design: dose 10 mg/kg, route oral; conditions: in vivo, po
[10] = Maximum concentration achieved in rat plasma when administered perorally at a dose of 10 mg/kg; format: ADME, organism-based; design: dose 10 mg/kg, route oral; conditions: po
Summary of the method: (§2)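 Male Fischer 344 rats dosed iv or ip at 10 mg/kg, or orally at 10 or 100 mg/kg; five rats per route and dose. Blood and brain taken from one rat per time point (0.25, 0.5, 1, 2, 4 h after iv/ip; 0.5, 1, 2, 4, 6 h after po). Plasma and brain homogenates derivatized, extracted, assayed by negative-ion chemical ionization GCMS (LOQ 100 pg/mL plasma, 1 ng/g brain).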

[11] = tested on: Rattus norvegicus; assay: Bioavailability was evaluated in rat plasma when administered intraperitoneally at a dose of 10 mg/kg; format: ADME, organism-based; conditions: in vivo, ip
[12] = Maximum concentration achieved in rat brain when administered intraperitoneally at a dose of 10 mg/kg; format: ADME, organism-based; design: dose 10 mg/kg, route intraperitoneal; conditions: ip; summary of the method: as §2
[13] = Maximum concentration achieved in rat brain when administered perorally at a dose of 100 mg/kg; format: ADME, organism-based; design: dose 100 mg/kg, route oral; conditions: po; summary of the method: as §2
[14] = Maximum concentration achieved in rat brain when administered perorally at a dose of 10 mg/kg; format: ADME, organism-based; design: dose 10 mg/kg, route oral; conditions: po; summary of the method: as §2
[15] = Maximum concentration achieved in rat plasma when administered intraperitoneally at a dose of 10 mg/kg; format: ADME, organism-based; design: dose 10 mg/kg, route intraperitoneal; conditions: ip; summary of the method: as §2
[16] = Brain concentration after 1 hr at a dose of 100 mg/kg when administered perorally; conditions: po
[17] = Brain concentration after 1 hr at a dose of 10 mg/kg when administered intraperitoneally; conditions: ip
[18] = Brain concentration after 2 hr at a dose of 10 mg/kg when administered perorally; conditions: po
[19] = Brain concentration after 4 hr at a dose of 10 mg/kg when administered intraperitoneally; conditions: ip
[20] = Brain concentration after 6 hr at a dose of 100 mg/kg when administered perorally; conditions: po
[21] = Maximum concentration achieved in rat plasma when administered intravenously at a dose of 10 mg/kg; format: ADME, organism-based; design: dose 10 mg/kg, route intravenous; conditions: iv; summary of the method: as §2
[22] = Brain concentration after 2 hr at a dose of 10 mg/kg when administered intraperitoneally; conditions: ip
[23] = Brain concentration after 0.5 h at a dose of 10 mg/kg when administered intraperitoneally; conditions: ip
[24] = Brain concentration after 0.5 hr at a dose of 10 mg/kg when administered intravenously; conditions: iv
[25] = Clearance rate in rat plasma when administered intravenously at a dose of 10 mg/kg; format: ADME, organism-based; design: dose 10 mg/kg, route intravenous; conditions: iv, read-out: Clp (converted); summary of the method: as §1
[26] = Plasma concentration after 0.5 hr at a dose of 10 mg/kg when administered intraperitoneally; conditions: ip
[27] = Plasma concentration after 0.5 hr at a dose of 10 mg/kg when administered intravenously; conditions: iv
[28] = Plasma concentration after 0.5 hr at a dose of 10 mg/kg when administered perorally; conditions: po
[29] = Plasma concentration after 1 hr at a dose of 10 mg/kg when administered intraperitoneally; conditions: ip
[30] = Plasma concentration after 2 hr at a dose of 10 mg/kg when administered intravenously; conditions: iv
[31] = Plasma concentration after 2 hr at a dose of 10 mg/kg when administered perorally; conditions: po
[32] = Plasma concentration after 4 hr at a dose of 10 mg/kg when administered perorally; conditions: po
[33] = Plasma concentration after 6 hr at a dose of 10 mg/kg when administered perorally; conditions: po
[34] = Time of maximum concentration achieved in rat brain when administered intravenously at a dose of 10 mg/kg; format: ADME, organism-based; design: dose 10 mg/kg, route intravenous; conditions: iv; summary of the method: as §2
[35] = Time of maximum concentration achieved in rat plasma when administered perorally at a dose of 100 mg/kg; format: ADME, organism-based; design: dose 100 mg/kg, route oral; conditions: po; summary of the method: as §2
[36] = Half-life in rat plasma when administered intravenously at a dose of 10 mg/kg; format: ADME, organism-based; design: dose 10 mg/kg, route intravenous; conditions: iv; summary of the method: as §1
[37] = Half-life in rat plasma when administered perorally at a dose of 10 mg/kg; format: ADME, organism-based; design: dose 10 mg/kg, route oral; conditions: po; summary of the method: as §1
[38] = Half-life in rat brain when administered intraperitoneally at a dose of 10 mg/kg; format: ADME, organism-based; design: dose 10 mg/kg, route intraperitoneal; conditions: ip
[39] = Time of maximum concentration achieved in rat brain when administered intraperitoneally at a dose of 10 mg/kg; format: ADME, organism-based; design: dose 10 mg/kg, route intraperitoneal; conditions: ip; summary of the method: as §2
[40] = Half-life in rat plasma when administered perorally at a dose of 100 mg/kg; format: ADME, organism-based; design: dose 100 mg/kg, route oral; conditions: po; summary of the method: as §2
[41] = Brain concentration after 4 hr at a dose of 10 mg/kg when administered intravenously; conditions: iv
[42] = Plasma concentration after 6 hr at a dose of 100 mg/kg when administered perorally; conditions: po
[43] = Clearance rate in rat plasma when administered intraperitoneally at a dose of 10 mg/kg; format: ADME, organism-based; design: dose 10 mg/kg, route intraperitoneal; conditions: ip, read-out: Clp (converted); summary of the method: as §1
[44] = Time of maximum concentration achieved in rat brain when administered perorally at a dose of 100 mg/kg; format: ADME, organism-based; design: dose 100 mg/kg, route oral; conditions: po; summary of the method: as §2
[45] = in vivo; conditions: brain, iv, 10 mg/kg
[46] = in vivo; conditions: brain, iv, 10 mg/kg; remark: listed apart in the source
[47] = in vivo; conditions: plasma, ip, 10 mg/kg
[48] = Volume of distribution in rat plasma when administered intraperitoneally at a dose of 10 mg/kg; conditions: ip

AUC [1]: 1790 ng·h/mL
AUC [2]: 701 ng·h/mL
AUC [3]: 1840 ng·h/mL
AUC [4]: 120 ng·h/mL
AUC [5]: 12700 ng·h/mL
AUC [6]: 8370 ng·h/mL
AUC [7]: 1380 ng·h/mL
AUC [8]: 284 ng·h/mL
AUC [9]: 26.4 ng·h/mL
Cmax [10]: 64.1 ng/mL
Bioavailabiility [11]: 152%
Cmax [12]: 246 ng/g
Cmax [13]: 30 ng/g
Cmax [14]: 7.4 ng/g
Cmax [15]: 14300 ng/mL
concentration at 1 h [16]: 16.4 ng/g
concentration at 1 h [17]: 235 ng/g
concentration at 2 h [18]: 3 ng/g
concentration at 4 h [19]: 149 ng/g
concentration at 6 h [20]: 29.6 ng/g
Cmax [21]: 12000 ng/mL
concentration at 2 h [22]: 202 ng/g
concentration at 0.5 h [23]: 246 ng/g
concentration at 0.5 h [24]: 243 ng/g
clearance [25]: 19.8 mL/min/kg
concentration at 0.5 h [26]: 10700 ng/mL
concentration at 0.5 h [27]: 5970 ng/mL
concentration at 0.5 h [28]: 64.1 ng/mL
concentration at 1 h [29]: 4570 ng/mL
concentration at 2 h [30]: 845 ng/mL
concentration at 2 h [31]: 50 ng/mL
concentration at 4 h [32]: 28.3 ng/mL
concentration at 6 h [33]: 17.5 ng/mL
Tmax [34]: 0.5 h
Tmax [35]: 1 h
half-life [36]: 0.48 h
half-life [37]: 2.64 h
half-life [38]: 4.75 h
Tmax [39]: 0.5 h
half-life [40]: 1.94 h
concentration at 4 h [41]: 145 ng/g
concentration at 6 h [42]: 102 ng/mL
CL/F [43]: 13 mL/min/kg
Tmax [44]: 6 h
concentration at 1 h [45]: 188 ng/g
concentration at 0.25 h [46]: 234 ng/g
concentration at 0.25 h [47]: 14300 ng/mL
Vd [48]: 0.49 L/kg
Structure (SMILES): N[C@](CC1c2ccccc2Oc2ccccc21)(C(=O)O)[C@H]1C[C@@H]1C(=O)O
